Columns and labels:
[1] = biological target: T1, TLR7 (Homo sapiens, UniProt Q9NYK1); assay: TLR7 antagonism reporter gene assay; format: cell-based
T1 sequence (Q9NYK1 27-1049): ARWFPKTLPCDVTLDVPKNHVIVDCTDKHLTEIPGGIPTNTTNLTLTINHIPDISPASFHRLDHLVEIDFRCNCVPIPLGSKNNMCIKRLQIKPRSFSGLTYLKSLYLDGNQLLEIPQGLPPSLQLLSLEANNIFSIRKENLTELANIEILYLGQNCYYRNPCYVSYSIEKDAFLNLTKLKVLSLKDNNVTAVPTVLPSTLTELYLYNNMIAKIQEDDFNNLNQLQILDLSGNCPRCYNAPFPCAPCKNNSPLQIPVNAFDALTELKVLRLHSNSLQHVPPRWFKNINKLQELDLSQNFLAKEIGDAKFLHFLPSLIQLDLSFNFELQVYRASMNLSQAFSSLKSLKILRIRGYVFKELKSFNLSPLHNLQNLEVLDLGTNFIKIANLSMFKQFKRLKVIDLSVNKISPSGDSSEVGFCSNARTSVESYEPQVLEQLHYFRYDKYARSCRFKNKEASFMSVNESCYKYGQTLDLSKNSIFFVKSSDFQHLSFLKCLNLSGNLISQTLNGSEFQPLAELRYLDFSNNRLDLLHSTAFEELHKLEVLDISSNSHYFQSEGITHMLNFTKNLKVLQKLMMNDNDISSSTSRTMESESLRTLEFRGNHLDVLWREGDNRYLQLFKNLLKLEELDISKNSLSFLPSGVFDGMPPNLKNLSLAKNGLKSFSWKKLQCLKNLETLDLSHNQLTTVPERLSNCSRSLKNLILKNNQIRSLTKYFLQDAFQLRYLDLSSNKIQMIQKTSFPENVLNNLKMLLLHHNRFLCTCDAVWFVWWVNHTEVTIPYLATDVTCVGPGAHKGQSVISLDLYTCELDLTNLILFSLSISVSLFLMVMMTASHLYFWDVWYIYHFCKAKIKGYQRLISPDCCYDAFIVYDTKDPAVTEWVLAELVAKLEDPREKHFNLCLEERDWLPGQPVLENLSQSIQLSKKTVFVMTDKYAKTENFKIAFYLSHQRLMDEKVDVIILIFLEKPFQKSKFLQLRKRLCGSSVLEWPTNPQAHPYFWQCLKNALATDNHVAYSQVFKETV
How it was run: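 HEK-Blue-7 cells (HEK293 stably expressing TLR7 plus NF-κB/AP-1-driven secreted alkaline phosphatase reporter) were kept in selection medium with zeocin and normocin and grown to confluency. They were stimulated with gardiquimod at 1 μg/mL, or 250 ng/mL for Schild analysis, with serially diluted test compound (top 250 μM) added concurrently. After overnight incubation, supernatant sAP was read with chromogen at 620 nm. Replicates were duplicate or quadruplicate.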

[2] = biological target: T2, TLR8 (Homo sapiens, UniProt Q9NR97); assay: TLR8 antagonism reporter gene assay; format: cell-based
T2 sequence (Q9NR97 27-1041): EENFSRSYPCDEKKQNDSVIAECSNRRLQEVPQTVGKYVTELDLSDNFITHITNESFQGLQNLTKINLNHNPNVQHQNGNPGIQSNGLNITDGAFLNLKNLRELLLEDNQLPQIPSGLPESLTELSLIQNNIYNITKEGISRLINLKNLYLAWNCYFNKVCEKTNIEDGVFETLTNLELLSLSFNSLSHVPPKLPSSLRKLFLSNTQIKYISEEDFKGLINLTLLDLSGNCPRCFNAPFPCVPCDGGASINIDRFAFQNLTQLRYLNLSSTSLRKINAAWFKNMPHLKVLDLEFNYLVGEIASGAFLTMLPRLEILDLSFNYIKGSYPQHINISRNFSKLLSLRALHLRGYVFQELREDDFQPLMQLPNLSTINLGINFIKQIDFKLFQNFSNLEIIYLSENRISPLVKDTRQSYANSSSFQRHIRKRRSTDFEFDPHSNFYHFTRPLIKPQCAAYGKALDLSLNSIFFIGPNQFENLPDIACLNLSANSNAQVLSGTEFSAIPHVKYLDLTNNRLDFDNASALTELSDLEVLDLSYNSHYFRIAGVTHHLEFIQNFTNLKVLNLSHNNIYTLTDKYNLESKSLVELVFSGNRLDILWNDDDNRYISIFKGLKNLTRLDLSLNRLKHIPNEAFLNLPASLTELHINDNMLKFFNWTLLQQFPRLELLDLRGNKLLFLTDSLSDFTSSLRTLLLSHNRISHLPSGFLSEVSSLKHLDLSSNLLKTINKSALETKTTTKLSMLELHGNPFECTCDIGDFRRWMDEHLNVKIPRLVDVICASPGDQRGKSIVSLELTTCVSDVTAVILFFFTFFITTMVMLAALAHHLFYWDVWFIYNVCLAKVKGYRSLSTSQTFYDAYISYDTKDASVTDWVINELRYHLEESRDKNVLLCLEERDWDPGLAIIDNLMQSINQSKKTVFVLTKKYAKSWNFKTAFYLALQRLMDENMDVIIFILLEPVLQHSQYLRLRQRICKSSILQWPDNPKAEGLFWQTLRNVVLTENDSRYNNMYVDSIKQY

IC50 [1]	Compound	other results
> 250 µM	CCNCc1nc2c3ccccc3ncc2n1CCCO [Compound 6a, 3-(2-((ethylamino)methyl)-3H-imidazo[4,5-c]quinolin-3-yl)propan-1-ol]	IC50 [2]: > 250 µM
> 250 µM	CC(C)(O)Cn1c(-c2ccccc2)nc2c3ccccc3ncc21 [Compound 4b, 2-methyl-1-(2-phenyl-3H-imidazo[4,5-c]quinolin-3-yl)propan-2-ol]	–
> 250 µM	CCNCc1nc2c3ccccc3[n+]([O-])cc2n1CC(C)(C)O [Compound 10, 2-((ethylamino)methyl)-3-(2-hydroxy-2-methylpropyl)-3H-imidazo[4,5-c]quinoline 5-oxide]	–
> 250 µM	CCNCc1nc2c3ccccc3nc(NC(=O)c3ccccc3)c2n1CC(C)(C)O [Compound 11, N-(2-((ethylamino)methyl)-3-(2-hydroxy-2-methylpropyl)-3H-imidazo[4,5-c]quinolin-4-yl)benzamide]	–

Second part, the molecule before the results:

Compound	IC50 [1]	other results
C#CCn1c(CCCCCCCCC)nc2c3ccccc3ncc21 [Compound 7d]	–	TLR7-inhibitory activity [1]: low micromolar TLR7-inhibitory activity
COc1ccc(Cn2c(-c3ccccc3)nc3c4ccccc4ncc32)cc1 [Compound 5b, 3-(4-methoxybenzyl)-2-phenyl-3H-imidazo[4,5-c]quinoline]	> 250 µM	IC50 [2]: > 250 µM
COc1ccc(Cn2c(-c3ccccc3)nc3c4ccccc4[n+](Cc4ccc(OC)cc4)cc32)cc1 [Compound 12, 3,5-bis(4-methoxybenzyl)-2-phenyl-3H-imidazo[4,5-c]quinolin-5-ium]	–	Mode of inhibition by Schild analyses ([1]; agonist gardiquimod 1 μg/mL and 250 ng/mL): competitive
CCCCCCCCCc1nc2c3ccccc3ncc2n1C [Compound 8d]	–	TLR7-inhibitory activity [1]: low micromolar TLR7-inhibitory activity
CC(C)(O)Cn1c(C2CCCCC2)nc2c3ccccc3ncc21 [Compound 4c]	> 250 µM	–

— PMC3114175 (Bioorganic & medicinal chemistry, 2011)
